From ChEMBL document CHEMBL1123534, “Synthesis and renal vasodilator activity of 2-chlorodopamine and N-substituted derivatives” (1986)

Assays:
Canis familiaris [1] = test: Effect of compound on the renal blood flow (RBF) in alpha-blocked anesthetized dogs at a dose of 1000 nmol after SCH 23390.; type: functional, Canis lupus familiaris, Kidney
In short: (§1)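 Phenoxybenzamine α-blocked anesthetized dogs, N=4-5/group (dopamine N=18). Doses given as renal-artery boluses; Δ renal blood flow in mL/min, mean ± SEM. SCH 23390 infused at 0.5 µg/kg/min iv, with doses repeated 5 min after infusion onset. After ≥1.5 h recovery, propranolol was given at 0.5 mg/kg ia over 15 min. The combined condition repeated SCH 23390 infusion with propranolol present.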

Canis familiaris [2] = test: Effect of compound on the renal blood flow (RBF) in alpha-blocked anesthetized dogs at a dose of 1000 nmol after propranolol; type: functional, Canis lupus familiaris, Kidney; in short: as §1
Canis familiaris [3] = test: Effect of compound on the renal blood flow (RBF) in alpha-blocked anesthetized dogs at a dose of 1000 nmol after SCH 23390+propranolol; type: functional, Canis lupus familiaris, Kidney; in short: as §1
Canis familiaris [4] = test: Compound was tested for the renal vasodilatory activity in anesthetized dog.; type: functional, Canis lupus familiaris; design: unit not given here
In short: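 Dogs anesthetized and α-blocked with phenoxybenzamine, with saline infused iv during blockade. Four ascending bolus doses (3-10000 nmol) given into the renal artery in 0.2 mL isotonic saline, one test compound per dog. Maximal rise in renal blood flow was taken as % of each dog's response to 100 nmol dopamine. ED30 is the dose raising flow by 30%.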

Canis familiaris [5] = test: Effect of compound on the renal blood flow (RBF) in alpha-blocked anesthetized dogs at a dose of 300 nmol after SCH 23390.; type: functional, Canis lupus familiaris, Kidney; in short: as §1
Canis familiaris [6] = test: Effect of compound on the renal blood flow (RBF) in alpha-blocked anesthetized dogs at a dose of 300 nmol after propranolol; type: functional, Canis lupus familiaris, Kidney; in short: as §1
Canis familiaris [7] = test: Effect of compound on the renal blood flow (RBF) in alpha-blocked anesthetized dogs at a dose of 300 nmol after SCH 23390+propranolol; type: functional, Canis lupus familiaris, Kidney; in short: as §1
Canis familiaris [8] = test: Effect of compound on the renal blood flow (RBF) in alpha-blocked anesthetized dogs at a dose of 100 nmol after propranolol; type: functional, Canis lupus familiaris, Kidney; in short: as §1
Canis familiaris [9] = test: Effect of compound on the renal blood flow (RBF) in alpha-blocked anesthetized dogs at a dose of 100 nmol after SCH 23390.; type: functional, Canis lupus familiaris, Kidney; in short: as §1
Canis familiaris [10] = test: Effect of compound on the renal blood flow (RBF) in alpha-blocked anesthetized dogs at a dose of 100 nmol after SCH 23390+propranolol; type: functional, Canis lupus familiaris, Kidney; in short: as §1
Canis familiaris [11] = test: Effect of compound on the renal blood flow (RBF) in alpha-blocked anesthetized dogs at a dose of 10000 nmol after propranolol; type: functional, Canis lupus familiaris, Kidney; in short: as §1
Canis familiaris [12] = test: Effect of compound on the renal blood flow (RBF) in alpha-blocked anesthetized dogs at a dose of 10000 nmol after SCH 23390+propranolol; type: functional, Canis lupus familiaris, Kidney; in short: as §1
Canis familiaris [13] = test: Effect of compound on the renal blood flow (RBF) in alpha-blocked anesthetized dogs at a dose of 3000 nmol after SCH 23390+propranolol; type: functional, Canis lupus familiaris, Kidney; in short: as §1
Canis familiaris [14] = test: Effect of compound on the renal blood flow (RBF) in alpha-blocked anesthetized dogs at a dose of 3000 nmol after propranolol; type: functional, Canis lupus familiaris, Kidney; in short: as §1
Canis familiaris [15] = test: Effect of compound on the renal blood flow (RBF) in alpha-blocked anesthetized dogs at a dose of 10000 nmol after SCH 23390.; type: functional, Canis lupus familiaris, Kidney; in short: as §1
Canis familiaris [16] = test: Effect of compound on the renal blood flow (RBF) in alpha-blocked anesthetized dogs at a dose of 3000 nmol after SCH 23390.; type: functional, Canis lupus familiaris, Kidney; in short: as §1

SMILES	ED30 (Canis familiaris [4])	RBF (Canis familiaris [5]) [mL/min]	RBF (Canis familiaris [6]) [mL/min]	RBF (Canis familiaris [8]) [mL/min]	RBF (Canis familiaris [9]) [mL/min]	also measured
CCNCCc1ccc(O)c(O)c1Cl.Cl	67.4	22	25	–	–	RBF (Canis familiaris [1]): 32 mL/min; RBF (Canis familiaris [2]): 40 mL/min; RBF (Canis familiaris [3]): 2 mL/min; RBF (Canis familiaris [7]): 2 mL/min
Cl.NCCc1ccc(O)c(O)c1Cl	13.5	–	–	43	4	–
CNCCc1ccc(O)c(O)c1Cl.Cl	11.5	15	49	34	8	–
NCCc1ccc(O)c(O)c1 [DOPAMINE]	–	–	–	69	15	RBF (Canis familiaris [10]): 14 mL/min
CCCNCCc1ccc(O)c(O)c1Cl.Cl	2166	–	–	–	–	RBF (Canis familiaris [11]): 17 mL/min; RBF (Canis familiaris [12]): 5 mL/min; RBF (Canis familiaris [13]): 2 mL/min; RBF (Canis familiaris [14]): 11 mL/min; RBF (Canis familiaris [15]): 17 mL/min; RBF (Canis familiaris [16]): 11 mL/min
